Reference: ChEMBL document CHEMBL4680121, “Development of (4-methoxyphenyl)-1H-tetrazol-5-amine regioisomers as a new class of selective antitubercular agents” (Eur J Med Chem, 2020)

Key:
Type in all cases: functional
[1] = test system: Mycobacterium tuberculosis; experiment: Antitubercular activity against INH-resistant Mycobacterium tuberculosis Spec.800 assessed as rifampicin MIC incubated for 14 days in presence of rifampicin by MABA method; conditions: Mycobacterium tuberculosis, 800, 336 h; time 14 day
How it was run: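 In Middlebrook 7H9 with 10% OADC, the reference drug (INH, RMP, SM or EMB) at 1 to 1/32 of its MIC alone was mixed with the test derivative fixed at 1/2 its MIC. 4 ml samples were inoculated with McFarland 1 suspension and incubated 14 days at 37 °C. MIC is the lowest drug concentration in combination that inhibited growth.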

[2] = test system: Mycobacterium tuberculosis; experiment: Potentiation of ethambutol-induced antimycobacterial activity against INH-resistant Mycobacterium tuberculosis Spec.800 harboring InhA promoter mutation assessed as fold decrease in ethambutol MIC at 1/2X MIC incubated for 14 days in presence of ethambutol by MABA method; conditions: time 14 day
How it was run: (§1)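 Combination assay in Middlebrook 7H9 broth with 10% OADC. The reference drug (INH, RMP, SM or EMB) was varied from 1 to 1/32 of its MIC, and the test derivative was fixed at 1/2 its own MIC. Single-agent MICs were determined first by MABA. Inoculum was 1 McFarland, with 14 days of incubation at 37 °C. The endpoint was the lowest reference-drug concentration that inhibited growth.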

[3] = test system: Mycobacterium tuberculosis; experiment: Antitubercular activity against PAS/INH/EMB/RMP-resistant Mycobacterium tuberculosis Spec.210 assessed as fractional inhibitory concentration index in presence of 1/2 x MIC rifampicin incubated for 14 days by MABA method; conditions: time 14 day
How it was run: (§2)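 Interaction analysis in Middlebrook 7H9 with 10% OADC. Combination MICs came from mixing the derivative (1 to 1/32 MIC) with the reference drug at 1/2 MIC, and the reverse, after 14 days at 37 °C with McFarland 1 inoculum. FICI was calculated from the combination MIC values and the MICs alone.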

[4] = test system: Mycobacterium tuberculosis; experiment: Antitubercular activity against PAS/INH/EMB/RMP-resistant Mycobacterium tuberculosis Spec.210 assessed as rifampicin MIC incubated for 14 days in presence of rifampicin by MABA method; conditions: Mycobacterium tuberculosis, 210, 336 h; time 14 day; how it was run: as §1
[5] = test system: Mycobacterium tuberculosis; experiment: Potency index, Ratio of ethambutol MIC to test compound MIC for antitubercular activity against PAS/INH/EMB/RMP-resistant Mycobacterium tuberculosis Spec.210 assessed as inhibition of microbial growth incubated for 1 week by MABA method; conditions: time 1 weeks
[6] = test system: Mycobacterium tuberculosis; experiment: Antitubercular activity against INH-resistant Mycobacterium tuberculosis Spec.800 harboring InhA promoter mutation assessed as fractional inhibitory concentration index in presence of 1/2 x MIC ethambutol incubated for 14 days by MABA method; conditions: time 14 day; how it was run: as §2
[7] = test system: Mycobacterium tuberculosis; experiment: Potentiation of rifampcin-induced antimycobacterial activity against INH-resistant Mycobacterium tuberculosis Spec.800 harboring InhA promoter mutation assessed as fold decrease in rifampicin MIC at 1/2X MIC incubated for 14 days in presence of rifampicin by MABA method; conditions: time 14 day; how it was run: as §1
[8] = test system: Mycobacterium tuberculosis; experiment: Antitubercular activity against INH-resistant Mycobacterium tuberculosis Spec.800 harboring InhA promoter mutation assessed as inhibition of microbial growth incubated for 1 week by MABA method; conditions: time 1 weeks
How it was run: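 Microplate Alamar Blue assay in Middlebrook 7H9 broth with 10% OADC. Inoculum from fresh LJ culture was adjusted to McFarland 1 and diluted 1:20. DMSO stocks were two-fold serially diluted to final 0.125–512 µg/ml, with growth and sterile controls. Plates ran 1 week at 37 °C, then Alamar blue was added for 24 h. MIC is the lowest concentration preventing the blue-to-pink change.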

[9] = test system: Mycobacterium tuberculosis; experiment: Potentiation of streptomycin-induced antimycobacterial activity against INH-resistant Mycobacterium tuberculosis Spec.800 harboring InhA promoter mutation assessed as fold decrease in streptomycin MIC at 1/2X MIC incubated for 14 days in presence of streptomycin by MABA method; conditions: time 14 day; how it was run: as §1
[10] = test system: Mycobacterium tuberculosis; experiment: Antitubercular activity against INH-resistant Mycobacterium tuberculosis Spec.800 assessed as reduction in bacterial growth incubated for 14 days in presence of 1/2 x MIC isoniazid by MABA method; conditions: Mycobacterium tuberculosis, 800, 336 h; time 14 day
How it was run: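 Checkerboard-type combination in Middlebrook 7H9 with 10% OADC. The test derivative at 1 to 1/32 of its MIC alone was mixed with the reference drug fixed at 1/2 its MIC. 4 ml samples were inoculated with McFarland 1 suspension and incubated 14 days at 37 °C. MIC is the lowest derivative concentration in combination that inhibited growth in liquid medium.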

[11] = test system: Mycobacterium tuberculosis; experiment: Potentiation of isoniazid-induced antimycobacterial activity against INH-resistant Mycobacterium tuberculosis Spec.800 harboring InhA promoter mutation assessed as fold decrease in isoniazid MIC at 1/2X MIC incubated for 14 days in presence of isoniazid by MABA method; conditions: time 14 day; how it was run: as §1
[12] = test system: Mycobacterium tuberculosis; experiment: Antitubercular activity against INH-resistant Mycobacterium tuberculosis Spec.800 harboring InhA promoter mutation assessed as fractional inhibitory concentration index in presence of 1/2 x MIC rifampicin incubated for 14 days by MABA method; conditions: time 14 day; how it was run: as §2

| Structure (SMILES) | MIC [1] | fold change (FC) [2] | fractional inhibitory concentration index (FICI) [3] | MIC [4] | Ratio [5] | fractional inhibitory concentration index (FICI) [6] | fold change (FC) [7] | MIC [8] | fold change (FC) [9] | MIC [10] | fold change (FC) [11] | fractional inhibitory concentration index (FICI) [12] |
| --- | --- | --- | --- | --- | --- | --- | --- | --- | --- | --- | --- | --- |
| COc1ccc(-n2nnnc2Nc2cccc(Br)c2)cc1 | 0.25 µg/mL | <=4 | 0.5 | 8 µg/mL | 16 | 0.75 | <=4 | 128 µg/mL | <=4 | 16 µg/mL | <=4 | 0.75 |
| COc1ccc(-n2nnnc2Nc2ccc(Br)cc2)cc1 | 0.125 µg/mL |  | 0.75 | 8 µg/mL | 16 | 0.75 |  | 128 µg/mL | 4 | 32 µg/mL |  | 1.125 |
